ChEMBL document CHEMBL1926550, “Synthesis and antibacterial activity of naphthyridone derivatives containing mono/difluoro-methyloxime pyrrolidine scaffolds” (2012)
≈ marks a conversion by molar mass, not a printed value.

Key:
Format in all cases: functional
Staphylococcus aureus [1] = assay: Antibacterial activity against methicillin-sensitive Staphylococcus aureus 10-2 after 18 hrs by two fold serial dilution method; conditions: 10-2, 18 h
How it was run: (§1)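 Agar two-fold serial dilution in melted Mueller-Hinton agar, final concentrations 128 down to 0.008 μg/mL. Plates inoculated with 10⁴ cfu and incubated at 35 °C for 18 h. MIC taken as the lowest concentration giving no visible growth on the plate.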

Pseudomonas aeruginosa [2] = assay: Antibacterial activity against Pseudomonas aeruginosa ATCC 27853 after 18 hrs by two fold serial dilution method; conditions: ATCC 27853, 18 h; how it was run: as §1
Escherichia coli [3] = assay: Antibacterial activity against Escherichia coli 09-3 after 18 hrs by two fold serial dilution method; conditions: 09-3, 18 h; how it was run: as §1
[4] = test system: Staphylococcus epidermidis; assay: Antibacterial activity against methicillin-sensitive Staphylococcus epidermidis 10-1 after 18 hrs by two fold serial dilution method; conditions: 10-1, 18 h; how it was run: as §1
Escherichia coli [5] = assay: Antibacterial activity against Escherichia coli 09-1 after 18 hrs by two fold serial dilution method; conditions: 09-1, 18 h; how it was run: as §1
Staphylococcus aureus [6] = assay: Antibacterial activity against methicillin-sensitive Staphylococcus aureus 10-1 after 18 hrs by two fold serial dilution method; conditions: 10-1, 18 h; how it was run: as §1
Enterococcus faecalis [7] = assay: Antibacterial activity against Enterococcus faecalis 09-1 after 18 hrs by two fold serial dilution method; conditions: 09-1, 18 h; how it was run: as §1
[8] = test system: Staphylococcus epidermidis; assay: Antibacterial activity against methicillin-resistant Staphylococcus epidermidis 10-1 after 18 hrs by two fold serial dilution method; conditions: 10-1, 18 h
How it was run: (§2)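 Agar two-fold serial dilution in melted Mueller-Hinton agar, 128 to 0.008 μg/mL. Plates inoculated with 10⁴ cfu, incubated 35 °C for 18 h. MIC taken as lowest concentration giving no visible growth on the plate.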

[9] = test system: Staphylococcus epidermidis; assay: Antibacterial activity against methicillin-resistant Staphylococcus epidermidis 10-2 after 18 hrs by two fold serial dilution method; conditions: 10-2, 18 h; how it was run: as §2
Escherichia coli [10] = assay: Antibacterial activity against Escherichia coli ATCC 25922 after 18 hrs by two fold serial dilution method; conditions: ATCC 25922, 18 h; how it was run: as §1
Pseudomonas aeruginosa [11] = assay: Antibacterial activity against Pseudomonas aeruginosa 10-2 after 18 hrs by two fold serial dilution method; conditions: 10-2, 18 h; how it was run: as §1
Staphylococcus aureus [12] = assay: Antibacterial activity against methicillin-resistant Staphylococcus aureus 10-3 after 18 hrs by two fold serial dilution method; conditions: 10-3, 18 h; how it was run: as §2
Staphylococcus aureus [13] = assay: Antibacterial activity against methicillin-resistant Staphylococcus aureus 10-1 after 18 hrs by two fold serial dilution method; conditions: 10-1, 18 h; how it was run: as §2
Pseudomonas aeruginosa [14] = assay: Antibacterial activity against Pseudomonas aeruginosa 10-3 after 18 hrs by two fold serial dilution method; conditions: 10-3, 18 h; how it was run: as §1
Escherichia coli [15] = assay: Antibacterial activity against Escherichia coli 10-2 after 18 hrs by two fold serial dilution method; conditions: 10-2, 18 h; how it was run: as §1
Enterococcus faecium [16] = assay: Antibacterial activity against Enterococcus faecium 09-4 after 18 hrs by two fold serial dilution method; conditions: 09-4, 18 h; how it was run: as §1
Streptococcus pneumoniae = assay: Antibacterial activity against Streptococcus pneumoniae 10-1 after 18 hrs by two fold serial dilution method; conditions: 10-1, 18 h; how it was run: as §1
Escherichia coli [17] = assay: Antibacterial activity against Escherichia coli 10-3 after 18 hrs by two fold serial dilution method; conditions: 10-3, 18 h; how it was run: as §1
Pseudomonas aeruginosa [18] = assay: Antibacterial activity against Pseudomonas aeruginosa 10-1 after 18 hrs by two fold serial dilution method; conditions: 10-1, 18 h; how it was run: as §1
Staphylococcus aureus [19] = assay: Antibacterial activity against methicillin-sensitive Staphylococcus aureus 10-3 after 18 hrs by two fold serial dilution method; conditions: 10-3, 18 h; how it was run: as §1
Staphylococcus aureus [20] = assay: Antibacterial activity against methicillin-sensitive Staphylococcus aureus 10-4 after 18 hrs by two fold serial dilution method; conditions: 10-4, 18 h; how it was run: as §1
Staphylococcus aureus [21] = assay: Antibacterial activity against methicillin-sensitive Staphylococcus aureus 10-5 after 18 hrs by two fold serial dilution method; conditions: 10-5, 18 h; how it was run: as §1
[22] = test system: Staphylococcus epidermidis; assay: Antibacterial activity against methicillin-sensitive Staphylococcus epidermidis 10-2 after 18 hrs by two fold serial dilution method; conditions: 10-2, 18 h; how it was run: as §1
Staphylococcus aureus [23] = assay: Antibacterial activity against methicillin-resistant Staphylococcus aureus 10-2 after 18 hrs by two fold serial dilution method; conditions: 10-2, 18 h; how it was run: as §2
Staphylococcus aureus [24] = assay: Antibacterial activity against methicillin-resistant Staphylococcus aureus 10-4 after 18 hrs by two fold serial dilution method; conditions: 10-4, 18 h; how it was run: as §2
Enterococcus faecalis [25] = assay: Antibacterial activity against Enterococcus faecalis 09-2 after 18 hrs by two fold serial dilution method; conditions: 09-2, 18 h; how it was run: as §1
Klebsiella pneumoniae [26] = assay: Antibacterial activity against Klebsiella pneumoniae 10-3 after 18 hrs by two fold serial dilution method; conditions: 10-3, 18 h; how it was run: as §1
Escherichia coli [27] = assay: Antibacterial activity against Escherichia coli 09-2 after 18 hrs by two fold serial dilution method; conditions: 09-2, 18 h; how it was run: as §1
Klebsiella pneumoniae [28] = assay: Antibacterial activity against Klebsiella pneumoniae 10-1 after 18 hrs by two fold serial dilution method; conditions: 10-1, 18 h; how it was run: as §1
Staphylococcus aureus [29] = assay: Antibacterial activity against methicillin-sensitive Staphylococcus aureus 10-6 after 18 hrs by two fold serial dilution method; conditions: 10-6, 18 h; how it was run: as §1
Enterococcus faecium [30] = assay: Antibacterial activity against Enterococcus faecium 09-3 after 18 hrs by two fold serial dilution method; conditions: 09-3, 18 h; how it was run: as §1
Klebsiella pneumoniae [31] = assay: Antibacterial activity against Klebsiella pneumoniae 09-2 after 18 hrs by two fold serial dilution method; conditions: 09-2, 18 h; how it was run: as §1
Enterococcus faecium [32] = assay: Antibacterial activity against Enterococcus faecium 09-5 after 18 hrs by two fold serial dilution method; conditions: 09-5, 18 h; how it was run: as §1
Enterococcus faecium [33] = assay: Antibacterial activity against Enterococcus faecium 09-1 after 18 hrs by two fold serial dilution method; conditions: 09-1, 18 h; how it was run: as §1
Escherichia coli [34] = assay: Antibacterial activity against Escherichia coli 10-1 after 18 hrs by two fold serial dilution method; conditions: 10-1, 18 h; how it was run: as §1
Staphylococcus aureus [35] = assay: Antibacterial activity against Staphylococcus aureus ATCC 25923 after 18 hrs by two fold serial dilution method; conditions: ATCC 25923, 18 h; how it was run: as §1
Enterococcus faecium [36] = assay: Antibacterial activity against Enterococcus faecium 09-2 after 18 hrs by two fold serial dilution method; conditions: 09-2, 18 h; how it was run: as §1
Enterococcus faecium [37] = assay: Antibacterial activity against Enterococcus faecium 09-6 after 18 hrs by two fold serial dilution method; conditions: 09-6, 18 h; how it was run: as §1

| SMILES | MIC (Staphylococcus aureus [1]) | MIC (Pseudomonas aeruginosa [2]) | MIC [4] | MIC (Staphylococcus aureus [6]) | MIC (Enterococcus faecalis [7]) | MIC [8] | MIC [9] | MIC (Escherichia coli [10]) | MIC (Pseudomonas aeruginosa [11]) | MIC (Staphylococcus aureus [12]) | MIC (Staphylococcus aureus [13]) | MIC (Pseudomonas aeruginosa [14]) | MIC (Escherichia coli [15]) | MIC (Enterococcus faecium [16]) | MIC (Streptococcus pneumoniae) | MIC (Escherichia coli [17]) | MIC (Pseudomonas aeruginosa [18]) | MIC (Staphylococcus aureus [19]) | MIC (Staphylococcus aureus [20]) | MIC (Staphylococcus aureus [21]) | also measured |
| --- | --- | --- | --- | --- | --- | --- | --- | --- | --- | --- | --- | --- | --- | --- | --- | --- | --- | --- | --- | --- | --- |
| NCC1CN(c2nc3c(cc2F)c(=O)c(C(=O)O)cn3-c2ccc(F)cc2F)C/C1=N\OC(F)F (racemic) | 1 µg/mL (≈ 2.01 µM) | 4 µg/mL (≈ 8.04 µM) | 32 µg/mL (≈ 64.3 µM) | 0.03 µg/mL (≈ 0.0603 µM) | 8 µg/mL (≈ 16.1 µM) | 2 µg/mL (≈ 4.02 µM) | 1 µg/mL (≈ 2.01 µM) | 8 ng/mL (≈ 0.0161 µM) | 128 µg/mL (≈ 257 µM) | 16 µg/mL (≈ 32.2 µM) | 16 µg/mL (≈ 32.2 µM) | 8 µg/mL (≈ 16.1 µM) | 4 µg/mL (≈ 8.04 µM) | 0.125 µg/mL (≈ 0.251 µM) | 0.06 µg/mL (≈ 0.121 µM) | 8 µg/mL (≈ 16.1 µM) | 1 µg/mL (≈ 2.01 µM) | 0.015 µg/mL (≈ 0.0302 µM) | 8 ng/mL (≈ 0.0161 µM) | 0.015 µg/mL (≈ 0.0302 µM) | MIC (Escherichia coli [3]): 64 µg/mL (≈ 129 µM); MIC (Escherichia coli [5]): 32 µg/mL (≈ 64.3 µM); MIC [22]: 64 µg/mL (≈ 129 µM); MIC (Staphylococcus aureus [23]): 4 µg/mL (≈ 8.04 µM); MIC (Staphylococcus aureus [24]): 16 µg/mL (≈ 32.2 µM); MIC (Enterococcus faecalis [25]): 16 µg/mL (≈ 32.2 µM); MIC (Klebsiella pneumoniae [26]): 2 µg/mL (≈ 4.02 µM); MIC (Escherichia coli [27]): > 128 µg/mL; MIC (Klebsiella pneumoniae [28]): 0.25 µg/mL (≈ 0.503 µM); MIC (Staphylococcus aureus [29]): 0.015 µg/mL (≈ 0.0302 µM); MIC (Enterococcus faecium [30]): 16 µg/mL (≈ 32.2 µM); MIC (Klebsiella pneumoniae [31]): 64 µg/mL (≈ 129 µM); MIC (Enterococcus faecium [32]): 32 µg/mL (≈ 64.3 µM); MIC (Enterococcus faecium [33]): 32 µg/mL (≈ 64.3 µM); MIC (Escherichia coli [34]): > 128 µg/mL; MIC (Staphylococcus aureus [35]): 8 ng/mL (≈ 0.0161 µM); MIC (Enterococcus faecium [36]): 32 µg/mL (≈ 64.3 µM); MIC (Enterococcus faecium [37]): 0.125 µg/mL (≈ 0.251 µM) |
| COc1c(N2C[C@@H]3CCCN[C@@H]3C2)c(F)cc2c(=O)c(C(=O)O)cn(C3CC3)c12 [MOXIFLOXACIN] | 4 µg/mL (≈ 9.96 µM) | 1 µg/mL (≈ 2.49 µM) | 2 µg/mL (≈ 4.98 µM) | 0.008 µg/mL (≈ 0.0199 µM) | 8 µg/mL (≈ 19.9 µM) | 0.5 µg/mL (≈ 1.25 µM) | 1 µg/mL (≈ 2.49 µM) | 8 ng/mL (≈ 0.0199 µM) | 16 µg/mL (≈ 39.9 µM) | 8 µg/mL (≈ 19.9 µM) | 8 µg/mL (≈ 19.9 µM) | 4 µg/mL (≈ 9.96 µM) | 0.5 µg/mL (≈ 1.25 µM) | 0.008 µg/mL (≈ 0.0199 µM) | 0.008 µg/mL (≈ 0.0199 µM) | 4 µg/mL (≈ 9.96 µM) | 0.5 µg/mL (≈ 1.25 µM) | 0.008 µg/mL (≈ 0.0199 µM) | 8 ng/mL (≈ 0.0199 µM) | 0.03 µg/mL (≈ 0.0747 µM) | MIC [22]: 16 µg/mL (≈ 39.9 µM); MIC (Staphylococcus aureus [23]): 8 µg/mL (≈ 19.9 µM); MIC (Staphylococcus aureus [24]): 8 µg/mL (≈ 19.9 µM); MIC (Enterococcus faecalis [25]): 16 µg/mL (≈ 39.9 µM); MIC (Klebsiella pneumoniae [26]): 0.5 µg/mL (≈ 1.25 µM); MIC (Escherichia coli [27]): 32 µg/mL (≈ 79.7 µM); MIC (Klebsiella pneumoniae [28]): 0.03 µg/mL (≈ 0.0747 µM); MIC (Staphylococcus aureus [29]): 0.008 µg/mL (≈ 0.0199 µM); MIC (Enterococcus faecium [30]): 2 µg/mL (≈ 4.98 µM); MIC (Klebsiella pneumoniae [31]): 16 µg/mL (≈ 39.9 µM); MIC (Enterococcus faecium [32]): 16 µg/mL (≈ 39.9 µM); MIC (Enterococcus faecium [33]): 16 µg/mL (≈ 39.9 µM); MIC (Staphylococcus aureus [35]): 8 ng/mL (≈ 0.0199 µM); MIC (Enterococcus faecium [36]): 16 µg/mL (≈ 39.9 µM); MIC (Enterococcus faecium [37]): 0.125 µg/mL (≈ 0.311 µM) |
